The text below walks through data of ChEMBL document CHEMBL1177863, “Diorganotin(IV) derivatives of ONO tridentate Schiff base: synthesis, crystal structure, in vitro antimicrobial, anti-leishmanial and DNA binding studies” (Eur J Med Chem, 2010).

One data set concerns Candida albicans. The experiment in a line: Antifungal activity against Candida albicans ATCC 2192 at 200 ug/ml by agar tube dilution test. Format: functional.
The next data set relates to Microsporum canis. The data set is described as follows: Antifungal activity against Microsporum canis ATCC 9865 at 200 ug/ml by agar tube dilution test. In kind it is functional.
The subject of a further data set is Trichophyton longifusum. The experiment in a line: Antifungal activity against Trichophyton longifusum ATCC 22397 at 200 ug/ml by agar tube dilution test. Format: functional.
For a further data set, the system named is Leishmania major. The data set is described as follows: Antileishmanial activity against Leishmania major MHOM/PK/88/DESTO promastigotes by alamar blue assay. Format: functional, organism-based. On the technique in general: The colour change of resazurin is a common sign of viable cells or microbes.
Another data set relates to Fusarium solani. The experiment in a line: Antifungal activity against Fusarium solani ATCC 11712 at 200 ug/ml by agar tube dilution test. In kind it is functional.
The next data set has as its system Aspergillus flavus. The experiment in a line: Antifungal activity against Aspergillus flavus ATCC 1030 at 200 ug/ml by agar tube dilution test. Format: functional.
The next data set concerns Nakaseomyces glabratus. The data set is described as follows: Antifungal activity against Candida glabrata ATCC 90030 at 200 ug/ml by agar tube dilution test. In kind it is functional.
The nature of data set [1]: Toxicity against Artemia salina nauplii larvae. The following applies: in vivo, read-out: LD50 (the source's name). Format: organism-based. The method, boiled down:
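Brine shrimp lethality bioassay. LD50 was derived from the mortality data by Finney's probit analysis.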

A further data set concerns Salmonella enterica. The data set is described as follows: Antibacterial activity against Salmonella typhi ATCC 10749 at 10 mg/disk by agar well-diffusion method. In kind it is functional, Salmonella enterica subsp. enterica serovar Typhi. The method, boiled down: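 Agar well-diffusion assay with compounds at 1 mg mL-1 in DMSO. Imipenem served as the reference disc. The read-out is the inhibition zone diameter in mm, graded as 3-6 non-significant, 7-9 low, 10-12 good and >12 significant.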

For the next data set, the system named is Staphylococcus aureus. The experiment in a line: Antibacterial activity against Staphylococcus aureus ATCC 25923 […] by agar well-diffusion method. Format: functional. The method, boiled down: (§1)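 Test compounds dissolved in DMSO at 1 mg mL-1 and applied in agar wells; imipenem reference at 10 mg/disc. Inhibition zone diameter was read and graded as 3-6 mm non-significant, 7-9 mm low, 10-12 mm good, and >12 mm significant.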
(In general: In agar diffusion tests the substance spreads into inoculated agar from a disc or well.)

For a further data set, the system named is Bacillus subtilis. The experiment in a line: Antibacterial activity against Bacillus subtilis ATCC 11774 […] by agar well-diffusion method. In kind it is functional. The method, boiled down: as §1
Another data set concerns Pseudomonas aeruginosa. The data set is described as follows: Antibacterial activity against Pseudomonas aeruginosa ATCC 10145 […] by agar well-diffusion method. In kind it is functional. The method, boiled down: as §1
Another data set has as its system Escherichia coli. The experiment in a line: Antibacterial activity against Escherichia coli ATCC 11229 […] by agar well-diffusion method. In kind it is functional. An outline of the steps: as §1
Another data set has as its system Shigella flexneri. The experiment in a line: Antibacterial activity against Shigella flexneri ATCC 10782 […] by agar well-diffusion method. In kind it is functional. An outline of the steps: as §1

Molecules are shown by their SMILES. Values after ≈ are worked out from the molar mass of the structure shown.

On to `O=CN/N=C/c1ccccc1O`, for which the inhibition at 200 µg/mL in the data set with Candida albicans was found to be 0%; with Microsporum canis it was 0%; in the data set with Trichophyton longifusum, 0%; in the data set with Fusarium solani, 0%; in the data set with Aspergillus flavus it was 40%; with Nakaseomyces glabratus, 0%. Moreover, in the data set on Leishmania major, the midpoint of inhibition, the IC50, lay at 24 µg/mL (≈ 146 µM).
For the compound `COc1cc([C@@H]2c3cc4c(cc3[C@@H](O[C@@H]3O[C@@H]5CO[C@@H](C)O[C@H]5[C@H](O)[C@H]3O)[C@H]3COC(=O)[C@H]23)OCO4)cc(OC)c1O` [ETOPOSIDE], the LC50 in data set [1] turned out to be 7.46 µg/mL (≈ 12.7 µM).
`C[C@@H](O)[C@H]1C(=O)N2C(C(=O)O)=C(SCCNC=N)C[C@H]12` [IMIPENEM ANHYDROUS]: the “diameter of the inhibition zone (DIZ)” value in the data set with Salmonella enterica worked out at 30 mm; with Staphylococcus aureus, 26 mm; in the data set with Bacillus subtilis, 37 mm; in the data set with Pseudomonas aeruginosa, 32 mm; with Escherichia coli, 30 mm; in the data set with Shigella flexneri, 36 mm.

Broadly, the inhibition is the relative decrease from the control value, in per cent. Lower therefore signals a weak effect. For orientation: IC50 means the point on the concentration scale where inhibition reaches its midpoint.
